Laboratory results published in paper PMC6911349 (Drug Design, Development and Therapy, 2019).
Converted amounts (≈) assume the structure as drawn. Where a name gives a salt, the structure may show the parent alone. Read-outs that look alike come from different tables or passages of the source. Values belong to the molecule of their own block, whether it stands above or below them.

Legend:
ABTS anti-radicals study = test: ABTS anti-radicals study
In short: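 ABTS (7 mM) combined with […] and held in the dark at 25 °C for 12–16 h to form radicals. Diluted in 0.01 M phosphate buffer, pH 7.4, to A734 of 0.70. 300 µL test compound solution added to 3.0 mL radical solution; decrease in absorbance recorded. Ascorbic acid as reference.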

[1] = DPPH radical scavenging assay
In short: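 Test compound dilutions of 62.50–1000 µg/mL; 0.1 mL of each added to 3.0 mL DPPH in methanol. Incubated 30 min, then absorbance read at 517 nm. % scavenging = [(A0–A1)/A0]×100, where A0 is control and A1 is test absorbance. Ascorbic acid as reference.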

H2O2 anti-radicals study = test: H2O2 anti-radicals study
In short: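 2 mM H2O2 in 50 mM phosphate buffer, pH 7.4, mixed with 0.1 mL test compound at various concentrations. Absorbance at 230 nm read against blank after 10 min; H2O2 scavenging calculated from absorbance.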

α-glucosidase = α-glucosidase (Saccharomyces cerevisiae, UniProt P53341); test: α-Glucosidase inhibition chromogenic assay; assay type: biochemical
Pheretima posthuma = test: Anthelmintic study
In short: (§1)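 P. posthuma (7–9 cm) collected from muddy soil; A. galli taken from domestic chicken intestine. Test compound suspended in distilled water with Tween 80 at 10, 20 and 40 mg. 25 mL per Petri dish, six worms per dish. […] Paralysis and death times recorded.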

Ascaridia galli = test: Anthelmintic study
In short: as §1

[2] = molecular target: butyrylcholinesterase (BChE) (Equus caballus, UniProt P81908); test: Butyrylcholinesterase inhibitory assay; assay type: biochemical, equine; conditions: for inhibition at 62.5 µg/mL: read-out: Butyrylcholinesterase (BChE) Percent Inhibition (Mean±SEM), 62.5 μg/mL; for inhibition at 125 µg/mL: read-out: Butyrylcholinesterase (BChE) Percent Inhibition (Mean±SEM), 125 μg/mL; for inhibition at 250 µg/mL: read-out: Butyrylcholinesterase (BChE) Percent Inhibition (Mean±SEM), 250 μg/mL; for inhibition at 1000 µg/mL: read-out: Butyrylcholinesterase (BChE) Percent Inhibition (Mean±SEM), 1000 μg/mL
HCT-116 = test: MTT assay; assay type: cell-based; conditions: Homo sapiens, HCT-116, 48 h
In short: (§2)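 Cells grown in DMEM with 10% FBS, streptomycin 100 µg/mL and penicillin 100 IU/mL, at 37 °C, 5% CO2. Seeded at 6×10^4 cells/mL (80% confluence) and incubated overnight. Medium replaced with fresh medium holding test compound at 31.25–1000 ppm for 48 h.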

MDA-MB-231 = test: MTT assay; assay type: cell-based; conditions: Homo sapiens, MDA-MB-231, 48 h
In short: as §2

NIH/3T3 = test: MTT assay; assay type: cell-based; conditions: Mus musculus, NIH3T3, 48 h
In short: as §2

MCF-7 = test: MTT assay; assay type: cell-based; conditions: Homo sapiens, MCF7, 48 h
In short: as §2

[3] = MTT assay, normal cell line; assay type: cell-based; conditions: human, WI-38 normal cell line
In short: as §2

WI-38 = test: MTT assay, normal cell line; assay type: cell-based; conditions: Homo sapiens, WI-38, WI-38 normal cell line
In short: as §2

[4] = molecular target: acetylcholinesterase (AChE) (Electrophorus electricus, UniProt O42275); test: biochemical; set-up: species or system electric eel
[5] = 40 mg/mL, listed as albendazole
[6] = 1000 µg/mL, listed as test compound
[7] = 40 mg/mL, listed as test compound

Chain of acetylcholinesterase (AChE) (O42275 24-633): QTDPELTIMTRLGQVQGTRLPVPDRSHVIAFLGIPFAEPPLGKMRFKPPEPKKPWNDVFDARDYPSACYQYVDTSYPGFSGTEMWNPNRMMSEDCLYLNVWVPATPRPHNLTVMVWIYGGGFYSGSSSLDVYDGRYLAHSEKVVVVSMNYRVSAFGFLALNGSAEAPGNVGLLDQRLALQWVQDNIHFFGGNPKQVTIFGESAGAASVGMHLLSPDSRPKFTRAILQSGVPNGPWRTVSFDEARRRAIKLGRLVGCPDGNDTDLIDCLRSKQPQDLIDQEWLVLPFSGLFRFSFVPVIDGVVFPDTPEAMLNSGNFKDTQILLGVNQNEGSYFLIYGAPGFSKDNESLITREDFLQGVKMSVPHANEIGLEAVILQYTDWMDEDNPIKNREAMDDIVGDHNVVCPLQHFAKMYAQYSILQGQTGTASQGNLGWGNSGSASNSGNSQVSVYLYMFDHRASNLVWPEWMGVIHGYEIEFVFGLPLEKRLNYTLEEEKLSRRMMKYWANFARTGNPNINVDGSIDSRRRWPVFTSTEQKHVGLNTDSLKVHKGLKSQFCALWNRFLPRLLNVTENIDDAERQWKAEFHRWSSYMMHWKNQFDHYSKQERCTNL
Chain of α-glucosidase (P53341 whole entry): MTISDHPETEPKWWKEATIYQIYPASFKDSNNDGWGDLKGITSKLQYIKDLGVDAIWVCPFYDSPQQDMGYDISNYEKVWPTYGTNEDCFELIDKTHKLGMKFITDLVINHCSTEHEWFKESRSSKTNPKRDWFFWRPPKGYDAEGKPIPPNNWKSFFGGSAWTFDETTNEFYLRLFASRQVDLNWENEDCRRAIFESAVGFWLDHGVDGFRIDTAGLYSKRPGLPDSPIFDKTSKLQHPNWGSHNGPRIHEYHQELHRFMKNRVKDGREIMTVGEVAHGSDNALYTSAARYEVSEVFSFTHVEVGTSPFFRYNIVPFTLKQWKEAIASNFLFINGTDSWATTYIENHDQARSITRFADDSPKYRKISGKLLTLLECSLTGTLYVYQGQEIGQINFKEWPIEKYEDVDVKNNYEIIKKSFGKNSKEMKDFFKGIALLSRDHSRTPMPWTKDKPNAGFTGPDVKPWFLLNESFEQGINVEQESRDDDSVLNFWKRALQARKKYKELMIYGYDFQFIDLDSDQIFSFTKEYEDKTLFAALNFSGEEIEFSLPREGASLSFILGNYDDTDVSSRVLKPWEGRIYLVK
Chain of butyrylcholinesterase (BChE) (P81908 whole entry): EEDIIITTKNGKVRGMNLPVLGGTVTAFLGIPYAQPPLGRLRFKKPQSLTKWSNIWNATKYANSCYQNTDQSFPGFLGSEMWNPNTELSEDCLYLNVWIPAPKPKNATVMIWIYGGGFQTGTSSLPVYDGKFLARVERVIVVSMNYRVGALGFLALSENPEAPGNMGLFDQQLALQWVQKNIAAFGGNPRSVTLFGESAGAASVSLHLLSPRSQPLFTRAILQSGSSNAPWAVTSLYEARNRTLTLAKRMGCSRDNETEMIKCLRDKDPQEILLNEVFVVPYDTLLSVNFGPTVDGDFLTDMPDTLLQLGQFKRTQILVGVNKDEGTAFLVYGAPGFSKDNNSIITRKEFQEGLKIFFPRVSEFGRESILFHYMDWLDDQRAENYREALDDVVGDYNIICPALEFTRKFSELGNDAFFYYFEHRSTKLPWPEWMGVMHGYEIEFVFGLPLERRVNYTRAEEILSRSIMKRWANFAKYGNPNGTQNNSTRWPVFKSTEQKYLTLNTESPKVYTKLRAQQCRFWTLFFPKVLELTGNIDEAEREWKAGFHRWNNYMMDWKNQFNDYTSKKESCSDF

ABTS IC50 value (ABTS anti-radicals study): 18.04 µg/mL
DPPH IC50 value [1]: 11.39 µg/mL
H2O2 IC50 value (H2O2 anti-radicals study): 29.73 µg/mL
SMILES: O=C1O[C@H]([C@@H](O)CO)C(O)=C1O [Ascorbic acid, ascorbic acid, reference compound]
ABTS % Inhibition (Mean±SEM) (ABTS anti-radicals study; 62.5 µg/mL): 59.12±0.34%
ABTS % Inhibition (Mean±SEM) (ABTS anti-radicals study; 125 µg/mL): 64.47±0.49%
ABTS % Inhibition (Mean±SEM) (ABTS anti-radicals study; 250 µg/mL): 69.75±0.14%
ABTS % Inhibition (Mean±SEM) (ABTS anti-radicals study; 500 µg/mL): 76.59±0.30%
ABTS % Inhibition (Mean±SEM) (ABTS anti-radicals study; 1000 µg/mL): 81.85±0.18%
DPPH % Inhibition (Mean±SEM) ([1]; 62.5 µg/mL): 61.35±0.18%
DPPH % Inhibition (Mean±SEM) ([1]; 125 µg/mL): 66.20±0.15%
DPPH % Inhibition (Mean±SEM) ([1]; 250 µg/mL): 73.42±0.11%
DPPH % Inhibition (Mean±SEM) ([1]; 500 µg/mL): 78.62±0.17%
DPPH % Inhibition (Mean±SEM) ([1]; 1000 µg/mL): 83.53±0.20%
H2O2 % Inhibition (Mean±SEM) (H2O2 anti-radicals study; 62.5 µg/mL): 56.67±1.67%
H2O2 % Inhibition (Mean±SEM) (H2O2 anti-radicals study; 125 µg/mL): 61.33±1.33%
H2O2 % Inhibition (Mean±SEM) (H2O2 anti-radicals study; 250 µg/mL): 68.85±1.85%
H2O2 % Inhibition (Mean±SEM) (H2O2 anti-radicals study; 500 µg/mL): 74.67±0.67%
H2O2 % Inhibition (Mean±SEM) (H2O2 anti-radicals study; 1000 µg/mL): 78.00±1.15%

Percent α-glucosidase inhibition (α-glucosidase; 31.25 µg/mL): 59.7±1.7%
Percent α-glucosidase inhibition (α-glucosidase; 62.5 µg/mL): 67.3±2.8%
Percent α-glucosidase inhibition (α-glucosidase; 125 µg/mL): 71.7±1.7%
Percent α-glucosidase inhibition (α-glucosidase; 250 µg/mL): 74.4± 2.3%
Percent α-glucosidase inhibition (α-glucosidase; 500 µg/mL): 81.7±2.6%
Percent α-glucosidase inhibition (α-glucosidase; 1000 µg/mL): 86.7±2.6%
SMILES: C[C@H]1O[C@H](O[C@H]2[C@H](O)[C@@H](O)[C@@H](O[C@H]3[C@H](O)[C@@H](O)C(O)O[C@@H]3CO)O[C@@H]2CO)[C@H](O)[C@@H](O)[C@@H]1N[C@H]1C=C(CO)[C@@H](O)[C@H](O)[C@H]1O (some centres unmarked) [Acarbose, acarbose]

SMILES: CCCSc1ccc2nc(NC(=O)OC)[nH]c2c1 [Alb, Albendazole, reference compound]
Pheretima posthuma Death Time (Pheretima posthuma; 10 mg/mL): 48.70 ± 2.06 min
Pheretima posthuma Paralysis Time (Pheretima posthuma; 10 mg/mL): 09.08 ± 1.56 min
Pheretima posthuma Death Time (Pheretima posthuma; 20 mg/mL): 39.33 ± 1.54 min
Pheretima posthuma Paralysis Time (Pheretima posthuma; 20 mg/mL): 07.24 ± 1.38 min
Pheretima posthuma Death Time (Pheretima posthuma; 40 mg/mL): 28.92 ± 2.68 min
Pheretima posthuma Paralysis Time (Pheretima posthuma; 40 mg/mL): 04.67 ± 0.57 min
Pheretima posthuma Death Time (Pheretima posthuma; [5]): 28.92 min
Pheretima posthuma Paralysis Time (Pheretima posthuma; [5]): 4.67 min
Ascaridia galli Death Time (Ascaridia galli; 10 mg/mL): 36.32 ± 1.36 min
Ascaridia galli Paralysis Time (Ascaridia galli; 10 mg/mL): 11.26 ± 2.81 min
Ascaridia galli Death Time (Ascaridia galli; 20 mg/mL): 32.56 ± 1.93 min
Ascaridia galli Paralysis Time (Ascaridia galli; 20 mg/mL): 09.45 ± 1.63 min
Ascaridia galli Death Time (Ascaridia galli; 40 mg/mL): 25.68 ± 3.62 min
Ascaridia galli Paralysis Time (Ascaridia galli; 40 mg/mL): 07.18 ± 1.74 min

SMILES: COc1ccc2c3c1O[C@H]1C[C@@H](O)C=C[C@@]31CCN(C)C2 [Galanthamine, Galanthamine hydrobromide, reference compound]
inhibition at 62.5 µg/mL [2]: 71.4%
inhibition at 125 µg/mL [2]: 78.6%
inhibition at 250 µg/mL [2]: 82.8%
inhibition at 1000 µg/mL [2]: 95%

SMILES: CCC(C=O)C1CC(=O)N(c2ccccc2)C1=O (centres unmarked) [2-(2,5-dioxo-1-phenylpyrrolidin-3-yl)butanal]
IC50 (HCT-116): 78 µg/mL (≈ 318 µM)
IC50 (MDA-MB-231): 231 µg/mL (≈ 942 µM)
IC50 (NIH/3T3): 181 µg/mL (≈ 738 µM)
IC50 (MCF-7): 277 µg/mL (≈ 1130 µM)
cytotoxicity at 48 h, 1000 ppm [3]: 16%
IC50 (WI-38): > 3000 µg/mL
IC50 [4]: 422 µM
Acetylcholinesterase (AChE) Percent Inhibition (Mean±SEM) ([4]; 1000 µg/mL): 71.3±1.9%
inhibition at 62.5 µg/mL ([4]; read-out: Acetylcholinesterase (AChE) Percent Inhibition (Mean±SEM), 62.5 μg/mL): 39.6%
inhibition at 125 µg/mL ([4]; read-out: Acetylcholinesterase (AChE) Percent Inhibition (Mean±SEM), 125 μg/mL): 55.9%
inhibition at 250 µg/mL ([4]; read-out: Acetylcholinesterase (AChE) Percent Inhibition (Mean±SEM), 250 μg/mL): 61.2%
inhibition at 500 µg/mL ([4]; read-out: Acetylcholinesterase (AChE) Percent Inhibition (Mean±SEM), 500 μg/mL): 65.4%
inhibition at 1000 µg/mL ([4]; read-out: Acetylcholinesterase (AChE) Percent Inhibition (Mean±SEM), 1000 μg/mL): 71.3 ± 1.92%
IC50 [2]: 539 µM
Butyrylcholinesterase (BChE) Percent Inhibition (Mean±SEM) ([2]; 1000 µg/mL): 73.4±1.9%
inhibition at 62.5 µg/mL [2]: 36.9%
inhibition at 125 µg/mL [2]: 49.3%
inhibition at 250 µg/mL [2]: 52.7%
inhibition at 500 µg/mL ([2]; read-out: Butyrylcholinesterase (BChE) Percent Inhibition (Mean±SEM), 500 μg/mL): 64.3%
inhibition at 1000 µg/mL [2]: 73.4 ± 1.92%
ABTS IC50 value (ABTS anti-radicals study): 84.36 µg/mL
ABTS % Inhibition (Mean±SEM) (ABTS anti-radicals study; 62.5 µg/mL): 48.08±2.19%
ABTS % Inhibition (Mean±SEM) (ABTS anti-radicals study; 125 µg/mL): 57.22±1.63%
ABTS % Inhibition (Mean±SEM) (ABTS anti-radicals study; 250 µg/mL): 61.28±0.84%
ABTS % Inhibition (Mean±SEM) (ABTS anti-radicals study; 500 µg/mL): 68.35±1.96%
ABTS % Inhibition (Mean±SEM) (ABTS anti-radicals study; 1000 µg/mL): 75.84±1.58%
ABTS % Inhibition (Mean±SEM) (ABTS anti-radicals study; [6]): 72.85±1.17%
ABTS IC50 value (ABTS anti-radicals study; listed as test compound): 139.74 µg/mL
DPPH IC50 value [1]: 139.74 µg/mL
DPPH % Inhibition (Mean±SEM) ([1]; 62.5 µg/mL): 33.32±2.04%
DPPH % Inhibition (Mean±SEM) ([1]; 125 µg/mL): 49.01±1.28%
DPPH % Inhibition (Mean±SEM) ([1]; 250 µg/mL): 61.41±2.36%
DPPH % Inhibition (Mean±SEM) ([1]; 500 µg/mL): 71.36±1.92%
DPPH % Inhibition (Mean±SEM) ([1]; 1000 µg/mL): 72.85±1.17%
DPPH % Inhibition (Mean±SEM) [1, 6]: 75.84±1.58%
DPPH IC50 value ([1]; listed as test compound): 84.36 µg/mL
H2O2 IC50 value (H2O2 anti-radicals study): 752.21 µg/mL
H2O2 % Inhibition (Mean±SEM) (H2O2 anti-radicals study; 62.5 µg/mL): 26.08±2.66%
H2O2 % Inhibition (Mean±SEM) (H2O2 anti-radicals study; 125 µg/mL): 31.58±1.40%
H2O2 % Inhibition (Mean±SEM) (H2O2 anti-radicals study; 250 µg/mL): 39.92±2.08%
H2O2 % Inhibition (Mean±SEM) (H2O2 anti-radicals study; 500 µg/mL): 46.08±1.36%
H2O2 % Inhibition (Mean±SEM) (H2O2 anti-radicals study; 1000 µg/mL): 54.82±1.82%
Pheretima posthuma Death Time (Pheretima posthuma; 10 mg/mL): 23.67 ± 1.52 min
Pheretima posthuma Paralysis Time (Pheretima posthuma; 10 mg/mL): 06.67 ± 1.08 min
Pheretima posthuma Death Time (Pheretima posthuma; 20 mg/mL): 19.23 ± 2.56 min
Pheretima posthuma Paralysis Time (Pheretima posthuma; 20 mg/mL): 05.68 ± 0.34 min
Pheretima posthuma Death Time (Pheretima posthuma; 40 mg/mL): 14.71 ± 1.73 min
Pheretima posthuma Paralysis Time (Pheretima posthuma; 40 mg/mL): 02.48 ± 1.62 min
Pheretima posthuma Death Time (Pheretima posthuma; [7]): 14.71 min
Pheretima posthuma Paralysis Time (Pheretima posthuma; [7]): 2.48 min
Ascaridia galli Death Time (Ascaridia galli; 10 mg/mL): 18.42 ± 1.70 min
Ascaridia galli Paralysis Time (Ascaridia galli; 10 mg/mL): 06.54 ± 1.67 min
Ascaridia galli Death Time (Ascaridia galli; 20 mg/mL): 11.36 ± 1.94 min
Ascaridia galli Paralysis Time (Ascaridia galli; 20 mg/mL): 04.82 ± 1.38 min
Ascaridia galli Death Time (Ascaridia galli; 40 mg/mL): 09.39 ± 1.48 min
Ascaridia galli Paralysis Time (Ascaridia galli; 40 mg/mL): 02.19 ± 0.96 min
